Assay results reported in ChEMBL document CHEMBL4808187, “Antiarrhythmic Hit to Lead Refinement in a Dish Using Patient-Derived iPSC Cardiomyocytes” (J Med Chem, 2021).
The source made the active and inactive calls. No cut-off for these calls is given here.

Tests used:
[1] = Antiarrhythmic activity in hiPSC-CMs assessed as prolongation of action potential; design: species or system Homo sapiens, iPSC-CM; settings: ipsc-cm
[2] = Inhibition of potassium channel (unknown origin) expressed in CHO cells assessed as reduction in potassium current by automated patch clamp method; assay type: cell-based
[3] = Antiarrhythmic activity in hiPSC-CMs assessed as cessation dose of cell beating; settings: human, ipsc-cm
[4] = Antiarrhythmic activity in patient-derived hiPSC-CMs carrying LQT3 mutation assessed as cessation dose for cell beating; assay type: functional, Homo sapiens, iPSC-CM
[5] = Antiarrhythmic activity in hiPSC-CMs assessed as dose for induction of early after depolarizations; settings: human, ipsc-cm
[6] = Antiarrhythmic activity in patient-derived hiPSC-CMs carrying LQT3 mutation assessed as fold shortening of action potential duration relative to control; assay type: functional, Homo sapiens, iPSC-CM
[7] = Antiarrhythmic activity in patient-derived hiPSC-CMs carrying LQT3 mutation assessed as shortening dose of action potential; assay type: functional, Homo sapiens, iPSC-CM
Homo sapiens [8] = species on record: Homo sapiens; assay: Selectivity index, ratio of IC50 for sodium channel (unknown origin) expressed in HEK cells assessed as reduction in peak sodium current to IC50 for sodium channel (unknown origin) expressed in HEK cells assessed as reduction in late inward sodium current; assay type: cell-based
[9] = Inhibition of sodium channel (unknown origin) expressed in HEK cells assessed as reduction in late inward sodium current by automated patch clamp method; assay type: cell-based; settings: Homo sapiens, HEK293
[10] = Antiarrhythmic activity in patient-derived hiPSC-CMs carrying LQT3 mutation assessed as shortening of action potential duration; assay type: functional, Homo sapiens; settings: ipsc-cm; read-out: EC50
[11] = Inhibition of sodium channel (unknown origin) expressed in HEK cells assessed as reduction in peak sodium current by automated patch clamp method; assay type: cell-based; settings: Homo sapiens, HEK293
[12] = Antiarrhythmic activity in hiPSC-CMs assessed as fold prolongation of action potential relative to control; settings: human, ipsc-cm
Homo sapiens [13] = species on record: Homo sapiens; assay: Selectivity index, ratio of IC50 for potassium channel (unknown origin) expressed in HEK cells assessed as reduction in potassium current to IC50 for sodium channel (unknown origin) expressed in HEK cells assessed as reduction in late inward sodium current; assay type: cell-based
[14] = Chemical stability in pH 3 phosphate buffer assessed as half life at 100 uM by RP-HPLC analysis; assay type: physicochemical
[15] = Chemical stability in pH 7.4 phosphate buffer assessed as half life at 100 uM by RP-HPLC analysis; assay type: physicochemical
[16] = Tmax in Sprague-Dawley rat at 5 mg/kg, iv measured upto 25 hrs by LCMS analysis; assay type: ADME, organism-based; settings: in vivo
[17] = Half life in Sprague-Dawley rat at 5 mg/kg, iv measured upto 25 hrs by LCMS analysis; assay type: ADME, organism-based; settings: in vivo
[18] = AUC in Sprague-Dawley rat at 25 mg/kg, po measured upto 25 hrs by LCMS analysis; assay type: ADME, organism-based; design: route oral, dose 25 mg/kg, time <=25; settings: in vivo
[19] = Cmax in Sprague-Dawley rat at 5 mg/kg, iv measured upto 25 hrs by LCMS analysis; assay type: ADME, organism-based; design: route intravenous, dose 5 mg/kg, time <=25; settings: in vivo
[20] = Half life in Sprague-Dawley rat at 25 mg/kg, po measured upto 25 hrs by LCMS analysis; assay type: ADME, organism-based; settings: in vivo
[21] = Cmax in Sprague-Dawley rat at 25 mg/kg, po measured upto 25 hrs by LCMS analysis; assay type: ADME, organism-based; design: route oral, dose 25 mg/kg, time <=25; settings: in vivo
[22] = AUC in Sprague-Dawley rat at 5 mg/kg, iv measured upto 25 hrs by LCMS analysis; assay type: ADME, organism-based; design: route intravenous, dose 5 mg/kg, time <=25; settings: in vivo
[23] = Toxicity in ip dosed BALB/c mouse assessed as lethal dose; assay type: organism-based; settings: in vivo
[24] = Toxicity in BALB/c mouse assessed as behavioral effects at 100 mg/kg, ip monitored for 30 mins; assay type: organism-based; settings: in vivo, 0.5 h
Method in brief: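 Adult male BALB/c mice, four per compound, 100 mg/kg i.p.; behaviour (lethargy, immobilization, seizures, shaking) observed for 30 min; lethality recorded at 24 h.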

[25] = Tmax in Sprague-Dawley rat at 25 mg/kg, po measured upto 25 hrs by LCMS analysis; assay type: ADME, organism-based; settings: in vivo
[26] = Metabolic stability in human liver microsomes assessed as compound remaining at 50 uM after 1 hr by HPLC method; assay type: ADME, Microsome; settings: read-out: Stabilty
Method in brief: (§1)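 Human liver microsomes (0.4–0.5 mg protein) or S-9 (1 mg) with 50 μM compound in 50 mM potassium phosphate pH 7.4 plus NADPH-generating system, 37 °C shaking for 0, 7, 15, 30, 60 min; stopped with cold acetonitrile; HPLC C18, isocratic water/acetonitrile with 0.05% TFA, UV 275.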

[27] = Metabolic stability in human liver S9 fraction assessed as compound remaining at 50 uM after 1 hr by HPLC method; assay type: ADME, subcellular; settings: read-out: Stabilty; method in brief: as §1
Heart = assay: Antiarrhythmic activity in H2O2-perfused Sprague-Dawley rat heart assessed as resolution of arrhythmias to normal sinus rhythm at 10 uM after 30 to 40 mins; assay type: functional, tissue-based; settings: time 30-40 min
Method in brief: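 Perfused ex vivo hearts from aged rats; continuous perfusion of H2O2 (0.1 mM) induces EADs and ectopic beats progressing to VT/VF; test compound perfused at 10 μM with H2O2 still present; rhythm followed for conversion to sinus rhythm.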

[28] = Oral bioavailability in Sprague-Dawley rat at 25 mg/kg measured upto 25 hrs by LCMS analysis; assay type: ADME, organism-based; settings: in vivo
[29] = Toxicity in BALB/c mouse assessed as central nervous system effects at 100 mg/kg, ip; assay type: organism-based; settings: in vivo
[30] = Toxicity in BALB/c mouse assessed as lethargy at 100 mg/kg, ip monitored for 30 mins; assay type: organism-based; settings: in vivo, 0.5 h
Homo sapiens [31] = species on record: Homo sapiens; assay: Selectivity index, ratio of IC50 for potassium channel (unknown origin) expressed in CHO cells assessed as reduction in potassium current to IC50 for sodium channel (unknown origin) expressed in HEK cells assessed as reduction in late inward sodium current
Cytochrome P450 3A4 = Cytochrome P450 3A4 (Homo sapiens, UniProt P08684); assay: Drug metabolism assessed as human CYP3A4-mediated metabolism per ug protein; assay type: ADME; settings: recombinant enzyme
Cytochrome P450 3A5 = Cytochrome P450 3A5 (Homo sapiens, UniProt P20815); assay: Drug metabolism assessed as human CYP3A5-mediated metabolism per ug protein; assay type: ADME; settings: recombinant enzyme
Cytochrome P450 2D6 = Cytochrome P450 2D6 (Homo sapiens, UniProt P10635); assay: Drug metabolism assessed as human CYP2D6-mediated metabolism per ug protein; assay type: ADME; settings: recombinant enzyme
[32] = Metabolic stability in human liver S9 fraction assessed as half life at 50 uM measured upto 60 mins by HPLC method; assay type: ADME, subcellular; method in brief: as §1
[33] = Metabolic stability in human liver microsomes assessed as half life at 50 uM measured upto 60 mins by HPLC method; assay type: ADME, Microsome; method in brief: as §1

Chain of Cytochrome P450 2D6 (P10635 whole entry): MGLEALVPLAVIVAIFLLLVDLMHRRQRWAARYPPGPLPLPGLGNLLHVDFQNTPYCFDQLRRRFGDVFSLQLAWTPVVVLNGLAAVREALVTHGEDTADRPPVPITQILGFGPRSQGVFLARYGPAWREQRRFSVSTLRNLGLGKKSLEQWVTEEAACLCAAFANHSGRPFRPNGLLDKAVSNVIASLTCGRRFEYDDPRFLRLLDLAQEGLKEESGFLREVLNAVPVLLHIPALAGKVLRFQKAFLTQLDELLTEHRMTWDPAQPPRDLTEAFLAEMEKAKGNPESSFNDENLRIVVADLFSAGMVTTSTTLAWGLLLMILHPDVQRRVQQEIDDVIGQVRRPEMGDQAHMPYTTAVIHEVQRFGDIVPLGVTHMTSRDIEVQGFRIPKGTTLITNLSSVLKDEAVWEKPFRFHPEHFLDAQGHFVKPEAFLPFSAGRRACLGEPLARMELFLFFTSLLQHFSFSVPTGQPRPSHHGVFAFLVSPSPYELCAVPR
Chain of Cytochrome P450 3A5 (P20815 whole entry): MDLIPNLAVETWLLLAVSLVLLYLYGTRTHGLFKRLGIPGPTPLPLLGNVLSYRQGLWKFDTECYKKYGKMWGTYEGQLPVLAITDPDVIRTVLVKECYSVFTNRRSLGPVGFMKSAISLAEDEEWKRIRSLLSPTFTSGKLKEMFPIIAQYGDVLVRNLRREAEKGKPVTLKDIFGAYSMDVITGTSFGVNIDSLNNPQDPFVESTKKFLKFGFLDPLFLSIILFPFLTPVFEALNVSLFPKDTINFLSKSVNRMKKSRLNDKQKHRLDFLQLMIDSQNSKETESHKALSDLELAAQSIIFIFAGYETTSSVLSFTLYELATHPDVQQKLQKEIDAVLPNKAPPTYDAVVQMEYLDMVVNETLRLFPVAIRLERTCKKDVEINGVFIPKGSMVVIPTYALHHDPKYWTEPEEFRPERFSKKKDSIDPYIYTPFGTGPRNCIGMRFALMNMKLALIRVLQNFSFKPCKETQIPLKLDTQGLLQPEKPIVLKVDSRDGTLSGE
Chain of Cytochrome P450 3A4 (P08684 whole entry): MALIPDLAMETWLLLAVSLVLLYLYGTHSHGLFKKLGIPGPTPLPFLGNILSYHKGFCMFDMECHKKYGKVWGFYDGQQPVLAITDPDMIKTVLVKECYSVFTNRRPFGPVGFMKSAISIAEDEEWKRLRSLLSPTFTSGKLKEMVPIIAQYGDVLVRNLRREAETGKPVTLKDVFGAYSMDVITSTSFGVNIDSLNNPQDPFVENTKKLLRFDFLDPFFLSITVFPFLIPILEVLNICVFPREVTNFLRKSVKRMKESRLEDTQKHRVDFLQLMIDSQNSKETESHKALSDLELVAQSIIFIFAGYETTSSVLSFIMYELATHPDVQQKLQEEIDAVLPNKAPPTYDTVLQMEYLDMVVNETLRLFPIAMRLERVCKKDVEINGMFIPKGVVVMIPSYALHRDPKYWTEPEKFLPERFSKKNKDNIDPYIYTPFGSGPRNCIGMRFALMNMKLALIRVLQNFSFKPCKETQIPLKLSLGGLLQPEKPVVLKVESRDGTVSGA

Row | IC50 [2] | IC50 [9] | IC50 [11] | SMILES | Activity [3] | Activity [4] | Activity [5] | fold change (FC) [6] | Activity [7] | EC50 [10] | Tmax [16] | t1/2 [17] | AUC [18] | Cmax [19] | t1/2 [20] | Cmax [21] | AUC [22] | LD50 [23] | Tmax [25] | remaining at 1 h, 50 µM [26] | remaining at 1 h, 50 µM [27] | further results
1 | 7.16 µM | 1.03 µM | 20 µM | Cl.NC(COc1cc(C(F)(F)F)cc(C(F)(F)F)c1)c1ccccc1 (centres undefined) | 133 µM | 66 µM | Not Active | 1.208 | 22 µM | 23.1 µM | – | – | – | – | – | – | – | – | – | – | – | EC50 [1]: Not Active; Ratio IC50 (Homo sapiens [8]): 19.4
2 | 98 µM | 51.8 µM | 162 µM | Cc1ccc(C)c(OCC(N)C2CC2)c1.Cl (centres undefined) | 200 µM | 200 µM | 66 µM | 1.11 | 66 µM | 0.022 µM | – | – | – | – | – | – | – | – | – | – | – | fold change (FC) [12]: 1.686; Ratio IC50 (Homo sapiens [13]): 1.9
3 | 27.6 µM | 0.747 µM | 25.8 µM | COCCNC(COc1cccc(C)c1C)c1ccccc1.Cl (racemic) | Not Active | 200 µM | Not Active | 1.508 | 133 µM | 5.73 µM | – | – | – | – | – | – | – | – | – | – | – | half-life at 100 µM [14]: > 720 h; Activity [12]: Not Active; Ratio IC50 (Homo sapiens [8]): 34.5; half-life at 100 µM [15]: > 720 h
4 | – | – | – | Cl.N[C@@H](COc1ccccc1C(F)(F)F)c1ccccc1 | – | – | – | – | – | – | 0.18 h | 1.2 h | 1556 ng·h/mL | 249 ng/mL | 5.3 h | 258 ng/mL | 280 ng·h/mL | > 200 mg/kg | 1.5 h | > 95% | > 95% | Activity [24]: Non-Toxic; Activity (Heart): Active; bioavailability [28]: 100%
5 | – | – | – | Cl.N[C@H](COc1ccccc1C(F)(F)F)c1ccccc1 | – | – | – | – | – | – | 0.17 h | 3.8 h | 1008 ng·h/mL | 219 ng/mL | 6.5 h | 226 ng/mL | 407 ng·h/mL | > 200 mg/kg | 1.5 h | > 95% | > 95% | Activity [29]: Toxic; Activity [30]: Toxic; bioavailability [28]: 42%
6 | 37.5 µM | 1.04 µM | 41.1 µM | Cl.NC(COc1ccccc1C(F)(F)F)c1ccccc1 (racemic) | 66 µM | 66 µM | Not Active | 1.783 | 22 µM | < 0.8 µM | 0.17 h | 3.2 h | 1008 ng·h/mL | 250 ng/mL | 6.5 h | 226 ng/mL | 544 ng·h/mL | – | 1.5 h | – | – | Ratio IC50 (Homo sapiens [31]): 36.1; EC50 [1]: Not Active; Drug metabolism (Cytochrome P450 3A4): 15.4 pmol/min; Drug metabolism (Cytochrome P450 3A5): 42.6 pmol/min; Drug metabolism (Cytochrome P450 2D6): 43.6 pmol/min; half-life at 100 µM [14]: > 360 h; half-life at 100 µM [15]: > 720 h; bioavailability [28]: 38%
7 | – | – | – | Cc1cc(C)cc(OC[C@H](N)c2ccccc2)c1.Cl | – | – | – | – | – | – | – | – | – | – | – | – | – | > 200 mg/kg | – | – | – | half-life at 50 µM [32]: 16.9 h; Activity [24]: Non-Toxic; half-life at 50 µM [33]: 6.77 h
8 | – | – | – | Cc1ccccc1OC[C@H](N)c1ccccc1.Cl | – | – | – | – | – | – | – | – | – | – | – | – | – | – | – | – | – | half-life at 50 µM [32]: 6.8 h; half-life at 50 µM [33]: 6.08 h
9 | – | – | – | Cc1cc(C)cc(OC[C@@H](N)c2ccccc2)c1.Cl | – | – | – | – | – | – | – | – | – | – | – | – | – | > 200 mg/kg | – | > 95% | > 95% | Activity [29]: Toxic; Activity [30]: Toxic
